Measured values reported in ChEMBL document CHEMBL1641569, “Synthetic conjugates of genistein affecting proliferation and mitosis of cancer cells” (Bioorg Med Chem, 2011).
Activity calls are given as the source filed them. No cut-off for these calls is given here.

Tests used:
HCT-116 [1] = assay: Cytotoxicity against human HCT116 cells after 72 hrs by MTT assay; assay type: functional, cell-based; conditions: HCT-116, 72 h
HCT-116 [2] = assay: Cell cycle arrest in human HCT116 cells assessed as accumulation at G2/M phase at 5 to 20 uM after 24 hrs by propidium iodide staining-based flow cytometry; assay type: functional
How it was run: (§1)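 Subconfluent cultures exposed continuously to compound; floating and trypsinized adherent cells pooled, PBS-washed, fixed in ice-cold 70% ethanol 30 min, RNase (100 µg/mL) treated, stained with propidium iodide, DNA content measured by flow cytometry to give G1, S, G2/M, apoptotic (sub-G1) and polyploid fractions. Experiments repeated at least twice.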

HCT-116 [3] = assay: Inhibition of mitosis in human HCT116 cells assessed as mitotic index at 20 uM after 24 hrs by fluorescence assay; assay type: functional
How it was run: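 Cells treated 24 h, collected as for cell cycle analysis, cytospun, fixed in cold methanol, stained with 3 µM DAPI; mitotic cells counted among 1000 cells under 40× objective. Mean ± SD from three independent experiments.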

HCT-116 [4] = assay: Cell cycle arrest in human HCT116 cells assessed as accumulation at G2/M phase after 24 hrs by propidium iodide staining-based flow cytometry; assay type: functional; how it was run: as §1
[5] = Solubility of the compound at 20 uM

Structure (SMILES)	IC50 (HCT-116 [1]) [µM]	Activity (HCT-116 [2])	Activity (HCT-116 [3])	Activity (HCT-116 [4])	solubility [5]
O=c1c(-c2ccc(O)cc2)coc2cc(OCCCO)cc(O)c12	23.9	–	–	–	–
O=c1c(-c2ccc(O)cc2)coc2cc(OCCCCCO)cc(O)c12	6.92	inactive	3	–	–
CC(=O)OC[C@H]1O[C@@H](O[C@H]2C=C[C@@H](OCCCCCOc3cc(O)c4c(=O)c(-c5ccc(O)cc5)coc4c3)O[C@@H]2COC(C)=O)[C@H](OC(C)=O)[C@@H](OC(C)=O)[C@H]1OC(C)=O	> 20	–	–	–	–
CC(=O)O[C@@H]1C=C[C@H](OCCOc2cc(O)c3c(=O)c(-c4ccc(O)cc4)coc3c2)O[C@H]1C	9.32	inactive	1.3	–	–
CC(=O)OC[C@H]1O[C@H](OCCCCCOc2cc(O)c3c(=O)c(-c4ccc(O)cc4)coc3c2)C=C[C@@H]1OC(C)=O	8.45	–	5.2	Dose-dependent effect	–
CC(=O)OC[C@H]1O[C@@H](O[C@H]2C=C[C@@H](OCCOc3cc(O)c4c(=O)c(-c5ccc(O)cc5)coc4c3)O[C@@H]2COC(C)=O)[C@H](OC(C)=O)[C@@H](OC(C)=O)[C@H]1OC(C)=O	> 20	–	–	–	Insoluble
